Mdm2 ligase inh: inhibitors of human Mdm2 E3 ubiquitin ligase. signal enhancement, % at 5 µM. Q00987. AID 1230. actives 0.11% (n = 210,000). cell-based MDM2 ubiquitination luciferase reporter, 2 h; 0 = plate control, 100 = twice control, blank-subtracted;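 active = signal enhancement of 30% or more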;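 also: luminescence tracks abundance of the self-degrading MDM2-luciferase fusion protein; higher signal means inhibition of MDM2 E3 ligase activity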
Target sequence (Q00987 whole entry, looked up, the tested form may be a part): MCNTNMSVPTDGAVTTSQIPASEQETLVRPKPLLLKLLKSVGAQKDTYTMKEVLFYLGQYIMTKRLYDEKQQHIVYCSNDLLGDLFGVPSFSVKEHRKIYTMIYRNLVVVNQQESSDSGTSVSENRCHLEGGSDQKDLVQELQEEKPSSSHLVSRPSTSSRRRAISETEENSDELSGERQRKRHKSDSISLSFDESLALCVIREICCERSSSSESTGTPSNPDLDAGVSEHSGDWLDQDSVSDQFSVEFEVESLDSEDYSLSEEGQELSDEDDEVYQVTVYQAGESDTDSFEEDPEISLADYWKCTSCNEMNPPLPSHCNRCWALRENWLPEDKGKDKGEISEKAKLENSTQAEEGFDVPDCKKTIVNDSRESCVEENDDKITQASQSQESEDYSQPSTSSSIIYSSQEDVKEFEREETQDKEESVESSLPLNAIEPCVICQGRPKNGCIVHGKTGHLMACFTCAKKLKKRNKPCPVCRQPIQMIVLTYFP
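Test system: stable mammalian line carrying autodegrading MDM2–luciferase fusion reporter; quantity: 2000 cells in each well; times: 4 h cell settling then 2 h compound exposure, 37 °C; detection: luminescence with SteadyLite reagent, 15 min at room temperature; evaluation: percent signal gain over controls, blank-subtracted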
TNF necrop inh: TNF-alpha cell death inhibition in Jurkat FADD-/- cells. Jurkat FADD-/- TNF necroptosis rescue, ATP luminescence, 24 h; 0 = TNF only, 100 = no-TNF cells. activation (protection from cell death), % at 10 µM. actives 0.068% (n = 220,000). AID 463075;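 active = activation, meaning protection from cell death, of at least 50% relative to plate controls; inactive = activation below 50%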;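 also: necroptosis triggered by 40 ng/mL TNF-alpha added together with compound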
Autophagy HCS: alters autophagy in cells; MEF GFP-LC3 puncta imaging; test concentration mostly 10 µM; calls only at 10 µM (by protocol); actives 0.98% (n = 190,000); AID 463193;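 active = percentage of spot-positive cells more than 3 SD above its plate mean, without a fluorescence outlier flag or 80% toxicity; inconclusive = no clear call, values can overlap the other calls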;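 also: spot-positive cell cutoff set from DMSO-treated cells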
Dynein cargo inh: blocks dynein driven cargo transport along microtubules; 3617.4 mouse cells, GR-EGFP nuclear translocation imaging; test concentration mostly 20 µM; stimulated with dexamethasone, 1 µM; hits give low values; z-score, hits read low; actives 0.47% (n = 220,000); AID 1381;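 active = plate z-score of nuclear minus cytoplasmic receptor signal below a set negative limit, without overly bright fluorescence or cell loss, cut at about -3.5 in these data, passing the limit was not always enough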;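 also: z-score of nuclear minus cytoplasmic ring GR-EGFP intensity difference per well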
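medium = tetracycline-free induction medium containing charcoal-stripped FBS | probe or stimulus = dexamethasone, 1.0 µM final | timing = 48 h induction, then 1 h compound, then 30 min agonist, 37 °C | detection = automated 10x imaging of fixed Hoechst-stained cells | read-out basis = nuclear versus cytoplasmic GR-EGFP signal, averaged per well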
zVAD death inh: L929 zVAD cell death inhibition | L929 zVAD necroptosis rescue, ATP luminescence, 24 h; with zVAD 60 µM | AID 1377 | viability rescue, % at 10 µM | actives 0.38% (n = 220,000);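 active = activation, scaled between plate controls, above about 75%, limit read from the data; inactive = activation under that limit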;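 also: 0% = zVAD with DMSO and 100% = DMSO alone without zVAD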
Dynein inh conf: dynein cargo transport inhibition, confirmation | shares compounds with Dynein cargo inh | 3617.4 GR-EGFP nuclear translocation imaging, dexamethasone-induced | calls only at 20 µM | actives 69% (n = 1,000) | AID 463116;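 active = inhibition of receptor movement into the nucleus at or above a set limit in both runs, with normal cell brightness and cell count; inconclusive = limit reached in only one run, brightness and count normal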;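 also: dexamethasone at 1 µM final in well for 30 min; nuclear minus cytoplasmic GR-EGFP mean intensity difference in channel 2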
Active calls of the source: *; i = inactive; ? = inconclusive; nt = no result given; + = active, no number. An excerpt weighted towards active compounds, which were near 1.8% of everything screened.

SMILES	Mdm2 ligase inh	TNF necrop inh	Autophagy HCS	Dynein cargo inh	zVAD death inh	Dynein inh conf
CCOc1ccc(/C=N/NC(=O)c2cc(-c3cccn3C)n[nH]2)cc1	-12.2	-0.6	i	-0.178	0.0	nt
CSC(SC)=C(C#N)C(=O)c1ccccc1	25.8	-26.5	nt	-4.79*	1.4	+
COc1ccc(O)c(/C=N/c2sc(C)c(C)c2C#N)c1	-10.3	-0.8	i	-0.299	1.3	nt
CCN1C/C(=C/c2ccc(N3CCOCC3)cc2)C(=O)/C(=C/c2ccc(N3CCOCC3)cc2)C1	6.6	-6.1	i	-3.56	0.2	+
O=[N+]([O-])/C=C/c1cn(Cc2ccc(F)cc2)c2ccccc12	-16.8	-15.7	i	-3.87*	-0.1	+
CCC(=O)Nc1ccc(C=C(C(C)=O)C(C)=O)cc1	-19.2	-12.7	nt	-1.59	-1.7	nt
Cc1cc(C)n(-c2cccc(Cl)c2C#N)n1	-6.0	0.1	nt	0.785	-0.5	nt
CC1=NN(c2ccccc2)C(=O)/C1=C\C=C\c1ccccc1	16.5	-26.7	nt	-5.27*	3.9	+
Cc1cccc2c1-c1sc(C(=O)Nc3nccs3)cc1CO2	-21.0	3.5	i	0.334	63.4	nt
Cc1ccc(-n2c(=O)c3c4c(sc3n3c(=S)[nH]nc23)CCC4)cc1	-11.9	-1.6	nt	-0.51	0.6	nt
Cc1nc2ccccc2c(=O)n1/N=C/c1ccc([N+](=O)[O-])o1	6.5	-27.2	nt	-4.02*	-0.7	+
Cc1ccc(C)c(N/N=C2\CCCNC2=O)c1	-6.9	1.2	i	2.75	0.9	nt
O=[N+]([O-])c1ccc(N2CCN(c3ccc(Cl)nn3)CC2)cc1NC1CC1	nt	-0.8	i	-8.38	0.3	i
CC(=O)n1cc(C(C[N+](=O)[O-])SCCN)c2ccccc21 (stereo unspecified)	-14.3	-12.2	i	-3.82*	-0.1	i
O=C(/C=C/c1ccc(Cl)cc1)c1cccnc1	-5.3	-15.3	i	-5.09*	-0.3	+
CCS(=O)(=O)N1CCN(c2ccc([N+](=O)[O-])c(NCC3CCCO3)c2)CC1 (stereo unspecified)	-15.4	2.4	i	0.176	0.8	nt
COc1ccccc1NC1=C(NC(C)=O)C(=O)c2ccccc2C1=O	-5.5	-3.1	i	-5.07*	-0.1	?
CC(Sc1nnc(NC2CCCCC2)s1)C(=O)Nc1ccc2c(c1)C(=O)c1ccccc1C2=O (stereo unspecified)	-7.8	3.4	i	0.327	1.9	nt
O=C(/C=C/c1ccc(F)cc1)c1ccccc1Br	-2.4	2.7	i	-5.67*	-0.3	+
CC(=O)OCCN(C)c1cc(SC(C)C)c2nonc2c1[N+](=O)[O-]	0.7	-1.3	i	-4.67*	0.1	+
Clc1ccc(-c2nnc(Sc3nc4ccccc4o3)c3ccccc23)cc1	-18.3	-17.0	i	-4.1*	1.6	+
Cc1noc(C)c1COc1ccc(C(=O)Nc2ccccc2)cc1	-5.7	1.0	i	-0.365	1.6	nt
CC(=O)N(c1ccccc1C)C1CCCC1	4.5	0.4	i	-0.872	0.5	nt
O=C(NNS(=O)(=O)c1ccccc1[N+](=O)[O-])c1cccnc1	-3.8	4.3	nt	-0.815	1.8	nt
COC(=O)c1cc(=O)n(-c2ccccc2)c(=Nc2ccccc2)s1	nt	-12.6	i	-3.93*	nt	+
SMILES	Mdm2 ligase inh	TNF necrop inh	Autophagy HCS	Dynein cargo inh	zVAD death inh	Dynein inh conf
O=C(/C=C/c1ccc(O)c(O)c1)c1ccccc1O	-31.0	-20.5	nt	-5.38*	9.8	+
CCN(CC)c1ccc(C=C2C(=O)OC3(CCCCC3)OC2=O)cc1	-13.5	-1.0	i	-0.761	2.2	nt
O=[n+]1cc(-c2ccc(Cl)cc2)n([O-])c2c1CCCCC2	-3.1	1.4	i	-0.231	1.2	nt
C=CCn1c(O)c(N=Nc2nc3ccccc3c(=O)n2-c2ccccc2)c2ccccc21	-8.8	0.0	i	-0.539	-0.4	nt
CCC1(C)CC2(CCCN(CCC(=O)c3ccccc3)C2)CCO1 (stereo unspecified)	2.7	-4.6	i	-3.75*	-0.6	i
Cc1ccc2cc(CCNC(=O)c3cccc([N+](=O)[O-])c3)c(=O)[nH]c2c1C	10.3	1.2	i	-0.587	0.2	nt
CC(=O)Nc1cccc(C(=O)/C=C/c2cccs2)c1	-4.7	1.9	i	-3.67*	0.1	+
CCOC(=O)/C=C/C(=O)Nc1ccccc1-c1ccccc1NC(=O)/C=C/C(=O)OCC	38.8*	32.6	i	-4.13*	-1.7	+
O=C(/C=C/c1ccccc1Cl)c1cccnc1	-6.5	-15.3	i	-4.21*	0.7	+
Cc1ccccc1NC(=O)COC(=O)c1ccc(S(C)(=O)=O)c([N+](=O)[O-])c1	3.9	-1.6	i	-4.42*	5.7	+
CCN(CC)S(=O)(=O)c1ccc(C(=O)OCCN2C(=O)c3cccc4c(N5CCOCC5)ccc(c34)C2=O)cc1	5.2	-6.8	i	i	1.1	nt
O=[N+]([O-])c1ccc(N2CCN(c3ccc(Cl)nn3)CC2)c(Cl)c1	-4.7	-0.4	i	1.35	0.4	nt
COC(=O)c1ccccc1SC(CC(=O)c1ccccc1)c1ccc(F)cc1 (stereo unspecified)	1.8	-4.2	nt	-0.0988	0.2	nt
O=C(/C=C/c1ccccn1)c1ccc(Br)cc1O	-9.4	0.6	i	-3.68*	0.0	?
CC(=O)n1cc(N(C(=O)CCl)c2ccc(C)cc2)c2ccccc21	-13.1	-31.7	nt	-6.01*	59.8	+
CCOC(=O)c1ccc(NC(=O)N2CCN(C(=O)c3ccco3)CC2)cc1	-19.8	-1.9	i	0.129	-0.4	nt
Cc1cc(C(=O)CCl)c(C)n1Cc1ccco1	-5.3	-8.5	i	-6.01*	-1.6	+
CS(=O)(=O)N1CCN(c2ccccc2[N+](=O)[O-])CC1	-34.9	0.5	i	1.35	-0.2	nt
Cc1ccc(-n2nnnc2Sc2ccc(S(=O)(=O)NCCN(C)C)cc2[N+](=O)[O-])cc1	-19.4	-28.8	i	-3.95*	27.0	+
Cc1nc2ccccc2n1/N=C/c1ccc([N+](=O)[O-])o1	nt	-22.0	i	-1.42	37.4	nt
O=C(O)CNC(=O)c1ccccc1Br	0.4	1.0	i	0.508	-0.1	nt
CCN1CC(c2ccccc2)C(c2ccc(Cl)cc2)=N1 (stereo unspecified)	-4.0	1.3	i	0.356	1.0	nt
CCC(=O)Nc1ccc(/C=C(\C(C)=O)C(=O)c2ccccc2)cc1	-22.8	-18.8	nt	-4.09*	-1.5	+
COc1ccc(CNC(=O)COc2cc(=O)n(C)c3ccccc23)cc1	24.4	-0.1	i	-0.371	9.7	nt
CCOC(=O)N/N=C\C=C\c1ccc2c(c1)OCO2	-11.8	0.4	i	0.969	1.6	nt
O=C(Nc1cccc(NC(=O)C2C3CC4OC(=O)C2C4C3)c1)c1ccccc1 (stereo unspecified)	-3.4	1.2	i	-0.0116	5.2	nt
